Results taken from ChEMBL document CHEMBL1817584, “Synthesis of novel fluconazoliums and their evaluation for antibacterial and antifungal activities” (2011).

Experiments:
Format in all cases: functional
Staphylococcus aureus [1] = assay: Ratio of Chloromycin MIC to compound MIC for Staphylococcus aureus ATCC 6538
Aspergillus fumigatus = assay: Antifungal activity against Aspergillus fumigatus ATCC 96918 after 24 hrs by twofold serial dilution method; settings: ATCC 96918, 24 h
Outline: (§1)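 A fungal spore suspension was made in sterile distilled water from a 1-day-old culture grown on Sabouraud agar, then tested against serial dilutions of compounds (DMSO stocks) to determine MIC.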

Candida albicans = assay: Antifungal activity against Candida albicans ATCC 76615 after 24 hrs by twofold serial dilution method; settings: ATCC 76615, 24 h; outline: as §1
Bacillus [2] = assay: Antibacterial activity against Bacillus proteus ATCC 13315 after 24 hrs by twofold serial dilution method; settings: ATCC 13315, 24 h
Outline: (§2)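 Each bacterial suspension was adjusted with sterile saline to 1 × 10⁵ CFU. Compounds were first dissolved in DMSO as stock solutions, then diluted in Mueller–Hinton broth in twofold steps (8, 4, 2, 1, 0.5, 0.25). Dilutions were inoculated and incubated at 37 °C for 24 h, and MIC was read. DMSO plus inoculum without drug served as a solvent control.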

Pseudomonas aeruginosa [3] = assay: Antibacterial activity against Pseudomonas aeruginosa ATCC 27853 after 24 hrs by twofold serial dilution method; settings: ATCC 27853, 24 h; outline: as §2
Bacillus subtilis [4] = assay: Antibacterial activity against Bacillus subtilis ATCC 21216 after 24 hrs by twofold serial dilution method; settings: ATCC 21216, 24 h; outline: as §2
Staphylococcus aureus [5] = assay: Antibacterial activity against Staphylococcus aureus ATCC 6538 after 24 hrs by twofold serial dilution method; settings: ATCC 6538, 24 h; outline: as §2
Escherichia coli [6] = assay: Antibacterial activity against Escherichia coli ATCC 8099 after 24 hrs by twofold serial dilution method; settings: ATCC 8099, 24 h; outline: as §2
Staphylococcus aureus [7] = assay: Antibacterial activity against methicillin-resistant Staphylococcus aureus N315 after 24 hrs by twofold serial dilution method; settings: N315, 24 h
Outline: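 Compounds were dissolved in DMSO as stock, then diluted twofold in Mueller–Hinton broth. Chloromycin and norfloxacin were run as reference drugs. The inoculum was adjusted in sterile saline to 1 × 10⁵ CFU, and a DMSO-plus-inoculum well served as solvent control. Plates were incubated at 37 °C for 24 h and read as MIC.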

Staphylococcus aureus [8] = assay: Ratio of Norfloxacin MIC to compound MIC for Staphylococcus aureus ATCC 6538
Pseudomonas aeruginosa [9] = assay: Ratio of Chloromycin MIC to compound MIC for Pseudomonas aeruginosa ATCC 27853
Escherichia coli [10] = assay: Ratio of Chloromycin MIC to compound MIC for Escherichia coli ATCC 8099
Bacillus [11] = assay: Ratio of Chloromycin MIC to compound MIC for Bacillus proteus ATCC 13315
Bacillus subtilis [12] = assay: Ratio of Chloromycin MIC to compound MIC for Bacillus subtilis ATCC 21216

SMILES: CCCCCCCC[n+]1cnn(CC(O)(Cn2c[n+](CCCCCCCC)cn2)c2ccc(F)cc2F)c1.[Br-].[Br-]
- Ratio (Staphylococcus aureus [1]): 64
- MIC (Aspergillus fumigatus): 128 µg/mL
- MIC (Candida albicans): 2 µg/mL
- MIC (Bacillus [2]): 64 µg/mL
- MIC (Pseudomonas aeruginosa [3]): 8 µg/mL
- MIC (Bacillus subtilis [4]): 32 µg/mL
- MIC (Staphylococcus aureus [5]): 1 µg/mL
- MIC (Escherichia coli [6]): 1 µg/mL
- MIC (Staphylococcus aureus [7]): 8 µg/mL
- Ratio (Staphylococcus aureus [8]): 8

SMILES: OC(Cn1c[n+](CCOc2ccc3ccccc3c2)cn1)(Cn1c[n+](CCOc2ccc3ccccc3c2)cn1)c1ccc(F)cc1F.[Br-].[Br-]
- Ratio (Pseudomonas aeruginosa [9]): 4
- Ratio (Staphylococcus aureus [1]): 4
- Ratio (Escherichia coli [10]): 4
- Ratio (Bacillus [11]): 4
- MIC (Aspergillus fumigatus): 128 µg/mL
- MIC (Candida albicans): 8 µg/mL
- MIC (Bacillus [2]): 4 µg/mL
- MIC (Pseudomonas aeruginosa [3]): 8 µg/mL
- MIC (Bacillus subtilis [4]): 64 µg/mL
- MIC (Staphylococcus aureus [5]): 4 µg/mL
- Ratio (Bacillus subtilis [12]): 4
- MIC (Escherichia coli [6]): 2 µg/mL
- MIC (Staphylococcus aureus [7]): 32 µg/mL
